Screening results (PubChem)
Rows were chosen to be rich in hits. Some 1.8% of all compounds tested hit in one or more screens of this group.
PTPN22 act = activators of human LYP (PTPN22) phosphatase; Q9Y2R2; recombinant LYP, DiFMUP fluorescence; 0 = plate median, 100 = signal doubled; activation, % at 2 µM; 96,000 compounds, 0.11% hits; AID 697;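 active means activation at 2 µM above a set limit, the mean plus 5 SD, cut at about 37% in these data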
PLK1 PBD inh = inhibitors of human Plk1 polo box domain binding; Plk1 PBD phosphopeptide binding, fluorescence polarization; inhibition, %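 (tested at about 20 µM)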; 97,000 compounds, 0.13% hits; AID 693; in the data active means inhibition above about 34%, passing the limit was not always enough
Target sequence (P53350 whole entry, looked up, the tested form may be a part): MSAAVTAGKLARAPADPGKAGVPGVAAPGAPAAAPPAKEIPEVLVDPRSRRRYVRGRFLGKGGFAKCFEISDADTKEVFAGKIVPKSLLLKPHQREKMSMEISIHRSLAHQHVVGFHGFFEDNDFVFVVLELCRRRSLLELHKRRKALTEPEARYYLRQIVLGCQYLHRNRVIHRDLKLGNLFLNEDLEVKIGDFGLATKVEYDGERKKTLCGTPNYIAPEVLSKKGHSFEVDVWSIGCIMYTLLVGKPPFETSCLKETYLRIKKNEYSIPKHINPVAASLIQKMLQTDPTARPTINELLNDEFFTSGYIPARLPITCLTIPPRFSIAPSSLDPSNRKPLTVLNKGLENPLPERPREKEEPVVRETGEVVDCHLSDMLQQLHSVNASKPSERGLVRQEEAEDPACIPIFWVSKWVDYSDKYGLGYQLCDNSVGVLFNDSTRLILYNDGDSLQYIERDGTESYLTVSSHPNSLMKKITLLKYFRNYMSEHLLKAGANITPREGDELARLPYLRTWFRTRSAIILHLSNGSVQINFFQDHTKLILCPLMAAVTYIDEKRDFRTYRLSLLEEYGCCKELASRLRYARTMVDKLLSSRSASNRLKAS
PLK1 kinase inh = PLK1 (human) kinase inhibition; inhibition, % at 10 µM; recombinant PLK1 kinase, TR-FRET peptide phosphorylation; 97,000 compounds, 0.53% hits; P53350; AID 619;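 active means inhibition of 50% or more in the single-concentration screen; inactive means inhibition below 50%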;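 further: 0% = DMSO max control and 100% = H-89 dihydrochloride min control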
PTPN22 inh 2 = blocks human PTPN22 phosphatase activity; 96,000 compounds, 0.21% hits; recombinant LYP catalytic domain, DiFMUP fluorescence; Q9Y2R2; inhibition, % at 2 µM;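 active means inhibition at 2 µM at or above a set limit, the screen mean plus 3 SD, cut at about 24% in these data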;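 further: 0% = DMSO with enzyme and 100% = enzyme fully blocked by orthovanadate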
HIV Rev-RRE inh = disrupts HIV-1 Rev binding to RRE RNA; Rev peptide-RRE RNA binding, FRET; inhibition, % at 8 µM; 97,000 compounds, 0.79% hits; AID 704;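 active means inhibition above the screen-wide mean plus 3 SD, cut at about 35% in these data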;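 further: 0% = median DMSO wells and 100% = median Neomycin B control wells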
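Test system: Cy5-tagged RRE RNA duplex with fluorescein-tagged Rev peptide | Read-out: % inhibition of FRET ratio versus controls | Probe or stimulus: Labelled Rev peptide | Incubation: 5 min RNA-compound premix plus 15 min binding step, 25 °C | Technique: FRET fluorescence readout | Benchmarks: DMSO low control, neomycin B high control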
EphB4 antag = antagonists of human EphB4-ephrin-B2 interaction; EphB4 LBD / TNYL-RAW-Alexa532 peptide, fluorescence polarization; inhibition, % at 7 µM; 97,000 compounds, 0.15% hits; AID 720;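 active means inhibition above the screen-wide mean inhibition plus 3 SD, cut at about 15% in these data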;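 further: 0% = DMSO wells and 100% = excess unlabeled TNYL-RAW peptide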
PLK1 confirm = confirmation of human PLK1 kinase inhibitors | recombinant PLK1 kinase, TR-FRET peptide phosphorylation | shares compounds with PLK1 kinase inh | AID 744 | 210 compounds, 20% hits | inhibition, % at 10 µM;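 active means inhibition at or above 50% in each of two repeat confirmation tests; inconclusive means one repeat below 50% inhibition, the other above; inactive means both repeats at or below 50% inhibition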;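 further: 0% = DMSO max control and 100% = H-89 kinase-blocked min control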
Plk1 interf = Plk1 assay compound interference counter-screen hit; inhibition (interference), % at 10 µM; shares compounds with PLK1 kinase inh; 210 tested, under 10 active; Plk1 TR-FRET assay interference, compound added post-reaction;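 active means both duplicate runs show 50% or greater inhibition; inconclusive means only one duplicate run shows over 50% inhibition; inactive means both runs show under 50% inhibition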;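 further: 0% = DMSO max control and 100% = H-89 min control inhibited reaction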
Redox H2O2 DR = generates H2O2 by redox cycling, flagging false Plk1 PBD hits. EC50, µM. 120 tested, under 10 active. shares compounds with PLK1 PBD inh. redox cycling H2O2 generation, DTT, counter-screen; call rule not given here
* hit, by the source's call; ? = inconclusive; / = not tested or not shown.

SMILES	PTPN22 act	PLK1 PBD inh	PLK1 kinase inh	PTPN22 inh 2	HIV Rev-RRE inh	EphB4 antag	PLK1 confirm	Plk1 interf	others
CCn1c(O)c(/C=C2\C=Nc3ccccc32)sc1=Nc1ccc(C)cc1	8	-19	-9	-2	7	-1	/	/
Cc1ccc(OC(=O)c2cccc(C(=O)Oc3ccc(C)cn3)n2)nc1	1	10	-8	-1	4	-4	/	/
CCCSc1nc(N2CCOCC2)c2c(c1C#N)CCCC2	-3	51*	-14	2	14	4	/	/	Redox H2O2 DR=>50
COc1ccc2c(c1OC)C(=O)NC(C)=C(C(=O)OC(C)(C)C)C2O (stereo not drawn)	3	-18	-9	2	4	-1	/	/
Cc1cccc(C)c1NC1=NC(=S)N(c2ccccc2)C12CCOC(C)(C)C2 (stereo not drawn)	-13	111*	-3	13	2	8	/	/	Redox H2O2 DR=>50
Cc1ccccc1-c1nc(CS(=O)CC(=O)NCCN2CCOCC2)c(C)o1 (stereo not drawn)	4	-24	0	-7	-1	-10	/	/
CCN(CC)S(=O)(=O)c1ccc(C(=O)OCCN2C(=O)CCC2=O)cc1	/	-10	74*	/	1	-1	-10	-48
Cc1ccc(/C=C2/CCc3c([nH]c4ccccc34)C2=O)cc1	2	13	-2	1	7	0	/	/
CCn1c(SCC(N)=O)nnc1-c1ccc(S(=O)(=O)N2CCN(C)CC2)cc1	2	44*	-11	-6	3	0	/	/	Redox H2O2 DR=>50
CC(=O)N1CCN(c2ccc(NCc3ccc(C)s3)cc2)CC1	/	-9	77*	/	-1	1	-1	-59
C=CCNc1nc(N)c(C(=O)c2ccc3c(c2)OCO3)s1	-10	12	75*	9	1	-8	74*	-45
Cc1ccc(CNC(=O)c2cc3c(=O)n(C)c4ccccc4c3n2C)cc1	3	62*	-71	-6	3	-7	/	/	Redox H2O2 DR=>50
O=c1[nH]cnc2scc(-c3cccs3)c12	3	1	73*	-6	0	1	65*	-49
CCN(c1cccc(C)c1)c1nc2ccsc2c(=O)s1	0	36	4	1	17	-2	/	/
O=C(CCC1COc2ccccc2O1)Nc1cccnc1 (stereo not drawn)	-1	15	-13	1	-1	-8	/	/
CCc1cccc(OCC(=O)Nc2ccc(S(=O)(=O)Nc3onc(C)c3C)cc2)c1	/	-20	75*	/	0	3	-2	-60
O=S(=O)(NCc1cccnc1)c1cc(Cl)ccc1Cl	1	14	-7	-1	5	-8	/	/
CC(C)Cc1nc2n[nH]c(N)c2c2c1COC(C)(C)C2	-3	-35	75*	6	5	-4	?	-54
COc1cccc2c1C(=O)c1ccc3ccccc3c1C2=O	-1	-3	-10	1	5	1	/	/
C=CCn1cc(/C=N\NC(=O)c2cc3c(ccc4ccccc43)o2)c2ccccc21	0	-14	-13	-2	3	-3	/	/
CC(C)Nc1nnc(SCC(=O)c2c(N)n(Cc3ccccc3)c(=O)n(C)c2=O)s1	-9	45*	0	13	4	1	/	/	Redox H2O2 DR=>50
COc1ccccc1NC(=O)c1cc(Sc2nncn2C)nc2ccccc12	1	-7	-20	-1	7	5	/	/
COc1ccccc1N1CCN(S(=O)(=O)c2ccc(F)cc2)CC1	-23	8	82*	23	4	0	-4	-54
CC1CN(C2CC(C)(C)NC(C)(C)C2)CCC1=O (stereo not drawn)	-5	53*	0	6	8	6	/	/	Redox H2O2 DR=>50
CCN(CC(=O)N1CCc2ccccc2C1)S(=O)(=O)c1ccc2ccccc2c1	-10	-25	4	13	0	-1	/	/
SMILES	PTPN22 act	PLK1 PBD inh	PLK1 kinase inh	PTPN22 inh 2	HIV Rev-RRE inh	EphB4 antag	PLK1 confirm	Plk1 interf	others
COc1cc(OC)cc(C(=O)NCCCN2CCOCC2)c1	0	53*	-9	1	4	-5	/	/	Redox H2O2 DR=>50
CCn1ccc(C(=O)Nc2ccc(N(C)C(C)=O)cc2)n1	-4	52*	-4	4	4	6	/	/	Redox H2O2 DR=>50
NC(=O)c1ccc(C(F)(F)F)n(Cc2ccc(Cl)cc2)c1=O	20	-19	81*	-18	14	-6	56*	-49
O=C1c2ccccc2C(=O)N1CCc1ccccn1	-14	-28	-9	13	6	3	/	/
CCOc1ccccc1C1C(C#N)=C(N)Oc2n[nH]c(CC)c21 (stereo not drawn)	1	10	-5	-2	1	-2	/	/
NS(=O)(=O)c1ccc(Nc2nc(-c3ccc(O)cc3O)cs2)cc1	0	17	72*	0	4	-5	?	-45
O=C1Nc2ccc([N+](=O)[O-])cc2C1(O)N1CCCCC1 (stereo not drawn)	-8	57*	-14	11	3	0	/	/	Redox H2O2 DR=>50
Cc1cc(C(=O)CSc2nnc(Nc3ccccc3)s2)c(C)n1CC1CCCO1 (stereo not drawn)	-8	-1	-10	5	-2	-2	/	/
O=c1[nH]cc(COCc2ccccc2)c(=O)[nH]1	6	46*	-7	-6	7	3	/	/	Redox H2O2 DR=>50
CCCn1cc(SCC(=O)NCc2ccco2)c2ccccc21	0	4	-17	4	9	1	/	/
NC(=O)c1ccc(C(F)(F)F)n(Cc2cccc(Cl)c2)c1=O	8	24	75*	-5	7	-11	62*	-56
O=C1C2C(C(=O)N1Cc1cccnc1)C1C=CC2C12CC2 (stereo not drawn)	24	-18	14	-28	1	-4	/	/
Cc1ccc(C2C(=O)N(C3CCCC3)CC(=O)N2C2CCCCC2)cc1 (stereo not drawn)	-8	-25	-4	8	6	0	/	/
Cc1ccc(C)c(Cn2c(C(=O)OC(C)C)cc3c2ccn3C)c1	0	-34	-14	1	-2	5	/	/
Nc1nc2ccc([N+](=O)[O-])c(N)c2s1	-4	14	76*	8	4	9	75*	-46
c1coc(-c2nc(-c3ccco3)c(-c3ccco3)nc2-c2ccco2)c1	1	-14	93*	-3	-150	19*	-3	-53
CCOc1ccc(OCC)c(NC(=O)CN(c2ccc(C)cc2)S(=O)(=O)c2c(C)noc2C)c1	-1	2	-2	0	7	8	/	/
